According to ChEMBL document CHEMBL1649319, “In vitro antifungal activities of isavuconazole and comparators against rare yeast pathogens” (2010):

Legend:
Assay type in all cases: functional
Saccharomyces cerevisiae [1] = assay: Antifungal activity against Saccharomyces cerevisiae after 5 days by broth microdilution method; details: 120 h
Rhodotorula mucilaginosa [2] = assay: Antifungal activity against Rhodotorula mucilaginosa after 7 days by Etest; details: 168 h
Rhodotorula mucilaginosa [3] = assay: Antifungal activity against Rhodotorula mucilaginosa after 7 days by broth microdilution method; details: 168 h
Magnusiomyces capitatus [4] = assay: Antifungal activity against Dipodascus capitatus after 3 days by broth microdilution method; details: 72 h
Magnusiomyces capitatus [5] = assay: Antifungal activity against Dipodascus capitatus after 4 days by Etest; details: 96 h
Magnusiomyces capitatus [6] = assay: Antifungal activity against Dipodascus capitatus after 48 hrs by broth microdilution method
Method in brief: (§1)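 CLSI M27-A3 broth microdilution. Isolates were identified by ITS1-5.8S-ITS2 sequencing, kept at −70°C in sterile water, and revived on potato dextrose or Sabouraud agar. Drug ranges in wells were 0.015–16 or 0.125–128 μg/ml, depending on the agent. Plates were incubated at 35°C and MICs read visually at 48 h. QC strains were C. krusei ATCC 6258 and C. parapsilosis ATCC 22019.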

Magnusiomyces capitatus [7] = assay: Antifungal activity against Dipodascus capitatus after 48 hrs by Etest
Method in brief: (§2)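 Etest on 2% glucose-RPMI agar. Yeast suspensions were swabbed across the plates and strips applied, then incubated at 35°C for 48 h. MIC was the lowest concentration where the elliptical inhibition zone border met the strip scale. Each reading was raised to the next 2-fold dilution on the CLSI scale and converted to log2. Isolates were revived from −70°C stocks on potato dextrose or Sabouraud agar.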

Rhodotorula mucilaginosa [8] = assay: Antifungal activity against Rhodotorula mucilaginosa after 48 hrs by broth microdilution method; method in brief: as §1
Rhodotorula mucilaginosa [9] = assay: Antifungal activity against Rhodotorula mucilaginosa after 48 hrs by Etest; method in brief: as §2
Saccharomyces cerevisiae [10] = assay: Antifungal activity against Saccharomyces cerevisiae after 48 hrs by broth microdilution method; method in brief: as §1
Saccharomyces cerevisiae [11] = assay: Antifungal activity against Saccharomyces cerevisiae after 48 hrs by Etest; method in brief: as §2
[12] = system: Cutaneotrichosporon mucoides; assay: Antifungal activity against Trichosporon mucoides after 48 hrs by broth microdilution method; method in brief: as §1
[13] = system: Cutaneotrichosporon mucoides; assay: Antifungal activity against Trichosporon mucoides after 48 hrs by Etest; method in brief: as §2
Trichosporon inkin [14] = assay: Antifungal activity against Trichosporon inkin after 48 hrs by broth microdilution method; method in brief: as §1
Trichosporon inkin [15] = assay: Antifungal activity against Trichosporon inkin after 48 hrs by Etest; method in brief: as §2
[16] = Antifungal activity against Trichosporon jirovecii after 48 hrs by broth microdilution method; details: Cutaneotrichosporon jirovecii; method in brief: as §1
[17] = Antifungal activity against Trichosporon jirovecii after 48 hrs by Etest; details: Cutaneotrichosporon jirovecii; method in brief: as §2
[18] = Antifungal activity against Trichosporon domesticum after 48 hrs by broth microdilution method; details: Apiotrichum domesticum; method in brief: as §1
[19] = Antifungal activity against Trichosporon domesticum after 48 hrs by Etest; details: Apiotrichum domesticum; method in brief: as §2
Trichosporon asahii [20] = assay: Antifungal activity against Trichosporon asahii after 48 hrs by broth microdilution method; method in brief: as §1
Trichosporon asahii [21] = assay: Antifungal activity against Trichosporon asahii after 48 hrs by Etest; method in brief: as §2
[22] = system: Cutaneotrichosporon mucoides; assay: Antifungal activity against Trichosporon mucoides assessed as percent susceptible isolates after 48 hrs by broth microdilution method
Method in brief: (§3)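 Broth microdilution MICs (CLSI, 35°C, visual read at 48 h) were sorted into categories using CLSI M27-A3 triazole breakpoints. Susceptible was ≤1 or ≤8 μg/ml, SDD was 2 or 16–32 μg/ml, and resistant was ≥4 or ≥64 μg/ml, depending on the agent. Each category is the percentage of isolates falling in it.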

[23] = system: Cutaneotrichosporon mucoides; assay: Antifungal activity against Trichosporon mucoides assessed as percent susceptible/dose-dependent isolates after 48 hrs by broth microdilution method; method in brief: as §3
Trichosporon [24] = assay: Antifungal activity against Trichosporon sp. after 3 days by broth microdilution method; details: 72 h
Trichosporon [25] = assay: Antifungal activity against Trichosporon sp. after 4 days by Etest; details: 96 h

OC(Cn1cncn1)(Cn1cncn1)c1ccc(F)cc1F [FLUCONAZOLE]
64 µg/mL: MIC90 (Saccharomyces cerevisiae [11])
> 128 µg/mL: MIC (Rhodotorula mucilaginosa [2]) | MIC50 (Rhodotorula mucilaginosa [2]) | MIC90 (Rhodotorula mucilaginosa [2]) | MIC (Rhodotorula mucilaginosa [3]) | MIC50 (Rhodotorula mucilaginosa [3]) | MIC90 (Rhodotorula mucilaginosa [3]) | MIC (Rhodotorula mucilaginosa [8]) | MIC50 (Rhodotorula mucilaginosa [8]) | MIC90 (Rhodotorula mucilaginosa [8]) | MIC (Rhodotorula mucilaginosa [9]) | MIC50 (Rhodotorula mucilaginosa [9]) | MIC90 (Rhodotorula mucilaginosa [9])
8 µg/mL: MIC90 [12] | MIC90 (Trichosporon inkin [14]) | MIC90 [16] | MIC90 [18] | MIC90 (Trichosporon asahii [20]) | MIC90 [22] | MIC90 [23] | MIC90 (Trichosporon [24])
1 µg/mL: MIC50 (Magnusiomyces capitatus [5]) | MIC50 (Magnusiomyces capitatus [7]) | MIC50 [13] | MIC50 (Trichosporon inkin [15]) | MIC50 [17] | MIC50 [19] | MIC50 (Trichosporon asahii [21]) | MIC50 (Trichosporon [25])
16 µg/mL: MIC90 (Saccharomyces cerevisiae [1]) | MIC90 (Magnusiomyces capitatus [4]) | MIC90 (Magnusiomyces capitatus [6]) | MIC90 (Saccharomyces cerevisiae [10])
4 µg/mL: MIC50 (Saccharomyces cerevisiae [1]) | MIC50 (Magnusiomyces capitatus [4]) | MIC90 (Magnusiomyces capitatus [5]) | MIC50 (Magnusiomyces capitatus [6]) | MIC90 (Magnusiomyces capitatus [7]) | MIC50 (Saccharomyces cerevisiae [10]) | MIC50 (Saccharomyces cerevisiae [11]) | MIC90 [13] | MIC90 (Trichosporon inkin [15]) | MIC90 [17] | MIC90 [19] | MIC90 (Trichosporon asahii [21]) | MIC90 (Trichosporon [25])
2 µg/mL: MIC50 [12] | MIC50 (Trichosporon inkin [14]) | MIC50 [16] | MIC50 [18] | MIC50 (Trichosporon asahii [20]) | MIC50 [22] | MIC50 [23] | MIC50 (Trichosporon [24])

CC[C@@H]([C@H](C)O)n1ncn(-c2ccc(N3CCN(c4ccc(OC[C@@H]5CO[C@@](Cn6cncn6)(c6ccc(F)cc6F)C5)cc4)CC3)cc2)c1=O [POSACONAZOLE]
0.25 µg/mL: MIC90 [12] | MIC90 (Trichosporon inkin [14]) | MIC90 [16] | MIC90 [18] | MIC90 (Trichosporon asahii [20]) | MIC90 [22] | MIC90 [23] | MIC90 (Trichosporon [24])
0.5 µg/mL: MIC90 (Magnusiomyces capitatus [4]) | MIC90 (Magnusiomyces capitatus [5]) | MIC90 (Magnusiomyces capitatus [6]) | MIC90 (Magnusiomyces capitatus [7]) | MIC90 [13] | MIC90 (Trichosporon inkin [15]) | MIC90 [17] | MIC90 [19] | MIC90 (Trichosporon asahii [21]) | MIC90 (Trichosporon [25])
0.125 µg/mL: MIC50 (Magnusiomyces capitatus [4]) | MIC50 (Magnusiomyces capitatus [6]) | MIC50 [12] | MIC50 [13] | MIC50 (Trichosporon inkin [14]) | MIC50 (Trichosporon inkin [15]) | MIC50 [16] | MIC50 [17] | MIC50 [18] | MIC50 [19] | MIC50 (Trichosporon asahii [20]) | MIC50 (Trichosporon asahii [21]) | MIC50 [22] | MIC50 [23] | MIC50 (Trichosporon [24]) | MIC50 (Trichosporon [25])
2 µg/mL: MIC90 (Saccharomyces cerevisiae [1]) | MIC90 (Saccharomyces cerevisiae [10]) | MIC50 (Saccharomyces cerevisiae [11])
8 µg/mL: MIC90 (Rhodotorula mucilaginosa [3]) | MIC90 (Rhodotorula mucilaginosa [8])
0.06 µg/mL: MIC50 (Magnusiomyces capitatus [5]) | MIC50 (Magnusiomyces capitatus [7])
1 µg/mL: MIC50 (Saccharomyces cerevisiae [1]) | MIC50 (Rhodotorula mucilaginosa [3]) | MIC50 (Rhodotorula mucilaginosa [8]) | MIC50 (Saccharomyces cerevisiae [10])
> 16 µg/mL: MIC (Rhodotorula mucilaginosa [2]) | MIC50 (Rhodotorula mucilaginosa [2]) | MIC90 (Rhodotorula mucilaginosa [2]) | MIC (Rhodotorula mucilaginosa [9]) | MIC50 (Rhodotorula mucilaginosa [9]) | MIC90 (Rhodotorula mucilaginosa [9]) | MIC90 (Saccharomyces cerevisiae [11])
